Assay: Toxicity liver stage against HepG2, at 10uM
Assay type: cell-based
Set-up: test concentration 10 uM, cell line HepG2-A16-CD81EGFP
Settings: human, HepG2-A16-CD81EGFP cells; read-out: INHIBITION
Method in brief: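 Uninfected HepG2-A16-CD81EGFP cells, 3 × 10^3 per well, 1536-well, plated on prespotted compound at 10 μM final, parasite-free screening media added to match infected plates; puromycin 10 μM positive, DMSO 0.5% negative; run in parallel with 48 h PbLuc assay at 37 °C, 5% CO2; viability by CellTiter-Glo luminescence, normalized to controls.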

| Structure (SMILES) | cytotoxicity at 10 µM [%] |
| --- | --- |
| CNC(=O)CN1CCC(NC(=O)C(C)Oc2ccccc2C#N)CC1 (stereo not given) | 1.97 |
| O=C(NC[C@H]1OC[C@@H](NC2CCOCC2)[C@@H]1O)C1CCCC1 | -1 |
| COCCOc1ccnc(-c2noc([C@@H]3CCCN3CC3CC3)n2)c1 | -4.55 |
| CCOC(=O)Cc1csc(NC(=O)c2ccc(=O)[nH]n2)n1 | -1.23 |
| O=C(Cc1ccccc1)N1CC(=O)N(Cc2ccco2)CC(O)C1 (stereo not given) | -4.05 |
| Cc1cnc2n(c1=O)C(CC(=O)NCc1ccc(F)cc1)CS2 (stereo not given) | 6.47 |
| O=C(Oc1ccccc1)N1CCC(CNS(=O)(=O)c2cccnc2)CC1 | 11.1 |
| COCCN1CCCC12CCCN(c1ncccn1)C2 (stereo not given) | -6.9 |
| CS(=O)(=O)N[C@@H]1COC[C@@H]2CN(Cc3ccco3)C[C@@H]21 | -1.43 |
| O=C(C1=CCCC1)N1C[C@H](OCc2cccnc2)[C@H]2OCCC[C@H]21 | 7.86 |
| Cc1nc(N2CCCC2)nc2c1CCN(C(=O)C(C)C)CC2 | 5.02 |
| Cc1ncsc1CN1CC[C@H]2OCC[C@@]2(C(=O)N(C)C)C1 | 2.93 |
| COCCNC(=O)Cn1c(-c2cccc(Cl)c2)nc(C)c(CCO)c1=O | -0.86 |
| CC(O)CNc1c(NCc2ccco2)c(=O)c1=O (stereo not given) | -3.04 |
| CC(C)CNC(=O)c1ccc2c(c1)nc1n2CCN(Cc2ccco2)C1 | -3.78 |
| CC(=O)N1CCN(C(=O)Cn2ccc3c(Cl)cccc32)CC1 | -0.643 |
| O=C(O)CSC1CCc2ccccc2NC1=O (stereo not given) | 1.13 |
| Cc1nn(CCC(=O)N(C)Cc2c(Cl)cnn2C)cc1Br | 1.29 |
| CCn1c(NCc2ccccn2)nc2c(C)nn(C)c2c1=O | 9.51 |
| CC(NC(=O)c1ccc(Cl)cc1)c1nnc(SCC(=O)O)n1C (stereo not given) | -9.35 |
| CC(=O)N1CCCC(c2ccc(CO)c(-c3c(C)noc3C)n2)C1 (stereo not given) | -4.09 |
| CC(=O)N1CCC(c2noc(C3CCC(=O)N3)n2)CC1 (stereo not given) | 1.64 |

| Structure (SMILES) | cytotoxicity at 10 µM [%] |
| --- | --- |
| CC(C)c1cc(C(=O)N2CCCC(c3cc(=O)nc4n3CCC4)C2)no1 (stereo not given) | 0.983 |
| COc1ccc(C2CN(c3ncccn3)CCN2C(C)=O)cc1 (stereo not given) | 5.27 |
| Cc1cccc(C)c1Nc1noc2c1CN(C(=O)c1c[nH]nc1C)CC2 | 6.22 |
| c1cc(CN2CCC[C@@H](Cn3nnc(-c4cnccn4)n3)C2)ccn1 | -0.45 |
| CN(CC1(C)COC1)C(=O)c1cc(-c2ccn(C)n2)nc2ccccc12 | 9.81 |
| CCSCc1nc(O)c2nnn(C3CCN(Cc4ccoc4)CC3)c2n1 | 4.71 |
| CCc1ncc(CN2CCC(O)(c3ccccc3F)CC2)cn1 | -4.68 |
| Cc1ccnc(NC(=O)c2cncc(C3CCNCC3)n2)c1 | -9.48 |
| Fc1ccc(CN2CCC(c3noc(-c4cnccn4)n3)CC2)cc1F | 2.35 |
| CC1Cc2ccccc2N1C(=O)Cn1nc(-c2cccs2)cc(N)c1=O (stereo not given) | -10.6 |
| Cc1cc(-c2cnc(C)nc2CN(C)C(=O)c2ccccn2)on1 | 7.95 |
| CC(=O)N[C@@H]1C[C@H](c2ccc(OCCO)cc2)OC2(CCOCC2)C1 | -21.2 |
| Cc1cc(CCC(N)=O)cc(C2CCCN2Cc2ccccn2)n1 (stereo not given) | -16.7 |
| Cc1nc(C2CCCN2C(=O)CCc2ccccc2)ncc1C(N)=O (stereo not given) | -19.5 |
| Nc1nc2nc(C3CCCN(C(=O)c4cncs4)C3)ccc2s1 (stereo not given) | -19.1 |
| Cn1c(CO)cnc1SC(C(N)=O)c1ccccc1 (stereo not given) | -48.8 |
| CC(CN1CCOC1=O)NC(=O)c1ccccc1Oc1ccccc1 (stereo not given) | 1.2 |
| Cc1nn2cccnc2c1C(=O)NCc1ccccc1OCC1CC1 | -48.4 |
| NC(=O)C1CCN(C(=O)NC2CCc3cc(Cl)ccc32)CC1 (stereo not given) | 1.67 |
| CCc1ccc(C(COC)NC(=O)c2ccc(NC(C)=O)cc2)o1 (stereo not given) | -3.91 |
| COCc1nccc(C2CCCN(Cc3ccc(C#N)cc3)C2)n1 (stereo not given) | 6.45 |
| CCS(=O)(=O)N(C)C1CCN(C(=O)c2cc(C)cc(C)c2)CC1 | 11.5 |

| Structure (SMILES) | cytotoxicity at 10 µM [%] |
| --- | --- |
| COC(=O)CCNC(=O)c1cnc(Cc2ccc(F)cc2)s1 | -5.87 |
| Cc1noc(C)c1CN(C)C(=O)Nc1cnn(CC2CCCO2)c1 (stereo not given) | -2.77 |
| CC(O)CN1CCN(C(=O)CN(C)c2ccc(C#N)cn2)CC1 (stereo not given) | -0.785 |
| COCCCNC(=O)c1ccccc1S(C)(=O)=O | -2.83 |
| NC(=O)CN1CCN(c2ccnc3c(F)ccc(F)c23)CC1 | 0.315 |
| CCn1cc(S(=O)(=O)N2CCCSc3ccccc32)cn1 | 9.25 |
| COCC(C)NC(=O)CN1CCC(C)CC1 (stereo not given) | -9.32 |
| O=S(=O)(NCc1ccc(S(=O)(=O)N2CCCC2)s1)c1ccc(F)cc1Cl | -39.9 |
| CC(CCNC(=O)N(C)CC1CCOCC1)N1CCCCC1 (stereo not given) | 8.63 |
| CC(=O)NCC(=O)N1Cc2nccn2CC(CN2CCCC2=O)C1 (stereo not given) | -76.9 |
| CN1CCN(Cc2ccsc2)Cc2cccnc21 | -77.9 |
| O=C(Cc1cccnc1)N1CCCC2(CCN(CC3CCOCC3)C2)C1 (stereo not given) | 2 |
| NCC1Cc2cc(-c3cncc(C(=O)N4CCCCC4)n3)cc(F)c2O1 (stereo not given) | -51.8 |
| CCc1nccc(CN2CCC(CNC(=O)Nc3ccccc3)C2)n1 (stereo not given) | 9.99 |
| COCc1ncc(CN2CCC3(CCNCC3)CC2)cn1 | -139 |
| CCCc1nc(C)cc(NCc2ccc(S(N)(=O)=O)cc2)n1 | 10.3 |
| Cc1csc2c(=O)n(CCSc3cnn[nH]3)cnc12 | -3.61 |
| CC(C)Cc1noc(CN(C)C[C@]2(O)CCCN3CCCC[C@@H]32)n1 | -2.36 |
| O=C(c1cccc(S(=O)(=O)NCCCn2cccn2)c1)N1CCOCC1 | 5.78 |
| OC1CCCN(Cc2cn(CC3CCN(C4CCSCC4)CC3)nn2)C1 (stereo not given) | -61 |
| Cc1ccc(C(=O)N2CCC(c3nccn3C(C)C)CC2)c(=O)[nH]1 | 4.75 |
| Cc1ccc(CNC(=O)CCN2CCOC(C(F)(F)F)C2)cc1 (stereo not given) | 3.71 |

| Structure (SMILES) | cytotoxicity at 10 µM [%] |
| --- | --- |
| NC(=O)NCCC(=O)N1CCC(c2cc(-c3ccccc3Cl)n[nH]2)CC1 | -6.67 |
| NCc1n[nH]c(=O)n1-c1cccc(Cl)c1Cl | -0.994 |
| CC(C)c1ccc(CN2CCC(CNS(=O)(=O)C3CC3)C2)cc1 (stereo not given) | -1.37 |
| Cn1cccc1-c1cc(C(=O)N2CCCC2c2ccc(C(N)=O)s2)[nH]n1 (stereo not given) | -1.33 |
| Clc1cccc2c3c([nH]c12)CCN(Cc1cc2n(n1)CCCNC2)C3 | -17.1 |
| O=c1c2ccccc2ncn1Cc1cc(C2CC2)[nH]n1 | 3.8 |
| CC(C)n1cc(CN(Cc2ccc(F)cc2)CC2CCCO2)cn1 (stereo not given) | -3.47 |
| Cc1cnn(CCCN2C(=O)CCc3ccccc32)c1 | 1.39 |
| O=C(Cc1cccc(O)c1)N1CCC2(CC1)c1ccccc1CC2O (stereo not given) | 2.28 |
| O=C1CCC2(CCN(Cc3cc(F)cc(F)c3)CC2)CN1CCO | -11.6 |
| Cc1nccnc1CN1CCC2(CCCN(C3CCOCC3)C2=O)C1 (stereo not given) | -5.44 |
| Cc1nc(CN2CCCC(Cn3cc(CCO)nn3)C2)c[nH]1 (stereo not given) | -21.1 |
| O=C(CCN1CCCC1=O)NCc1cccnc1Oc1ccccc1 | -7.47 |
| CCOc1ccc(Cl)c(C(=O)NCCC(=O)Nc2ccccn2)n1 | -3.13 |
| Cc1noc(C2CCN(C(=O)CCCNc3ncccn3)CC2)n1 | -6.69 |
| Cc1nc(-c2ccsc2)ccc1C(=O)NCCN1CCN(C)CC1 | -11.2 |
| CCc1noc(CNc2ccc(C(=O)N3CCCC(C)C3)cc2C)n1 (stereo not given) | -10.8 |
| CN(CCCOc1ccccc1)C(=O)CN1CCc2cncnc2C1 | -2.06 |
| CCS(=O)(=O)c1ccccc1N1CCC(NC(=O)c2ccc[nH]2)CC1 | -8.26 |
| Cc1ccc2oc(C(=O)N3CCCC(n4nc(C)cc4C)C3)cc2n1 (stereo not given) | 1.25 |
| CC(O)CN1CCC(CNCc2ccccc2Br)CC1 (stereo not given) | -13.2 |
| Cc1ncc(CNC2CCCN(Cc3noc(C4CC4)n3)C2)s1 (stereo not given) | -7.7 |

| Structure (SMILES) | cytotoxicity at 10 µM [%] |
| --- | --- |
| c1ccc(Cn2ccnc2CN2CCCC2c2noc(C3CC3)n2)cc1 (stereo not given) | -0.818 |
| CNc1snc(C)c1C(=O)N1CCCC(n2ccnc2C(C)C)C1 (stereo not given) | 1.66 |
| O=C(CCc1cscn1)N1CCCC1c1noc(C2CC2)n1 (stereo not given) | -10.9 |
| O=C(COCC1CC1)N1CCCC(n2cncn2)C1 (stereo not given) | -3.54 |
| CCOc1ccc(Cl)cc1C1CCCN1 (stereo not given) | -12.3 |
| c1cc(CN2CCCn3cnc(COCC4CC4)c3C2)ccn1 | 7.31 |
| Cn1ccc(C(=O)N2C[C@@H]3OCCN(c4ncccn4)[C@@H]3C2)n1 | 5.7 |
| O=C(C1CCOCC1)N1CCC2(CCN(Cc3nccs3)CC2)CC1 | -83.1 |
| COCC1CC2(CCN(CC3CC3)CC2)CN1c1ncccn1 (stereo not given) | 14.1 |
| C[C@@H]1CN(C(=O)C2CCOCC2)C[C@]12CCN(c1cccnc1)C2=O | 6.95 |
| CN1CCOCC2(CCCN(C(=O)c3cnccn3)C2)C1 (stereo not given) | -75.4 |
| O=C(c1nc2c(o1)CN(CC1CC1)C2)N1CCCC1 | -163 |
| COCCNC(=O)[C@H]1C[C@@H]2CCN(c3nncs3)C[C@H]2O1 | -2.12 |
| Cc1noc(C)c1C(=O)N1C[C@@H]2COC[C@]2(COc2ccccn2)C1 | 2.47 |
| CC(C)c1nc(-c2ccnc(N3CCNCC3)n2)no1 | 1.01 |
| O=C(c1ccccc1F)N1CCCn2c(CN3CCCCC3)nnc2C1 | -71.5 |
| c1csc(CN2CCCC3(COCCN(c4cnccn4)C3)C2)c1 (stereo not given) | -68.7 |
| O=C(N[C@@H]1CN(Cc2ccccn2)[C@@H]2COC[C@@H]21)C1CCC1 | 8.67 |
| Cc1noc(C)c1CN1Cc2nccn2CC(CN2CCOCC2)C1 (stereo not given) | -82 |
| CO[C@@H]1CC[C@H]2[C@H]1OCCN2Cc1ccccn1 | 1.06 |
| NC1CCC(CN2CCCn3nc(CNC(=O)C4CCC4)cc3C2)CC1 (stereo not given) | 4.03 |
| O=C(NCC1(COc2cnccn2)C[C@@H](O)[C@@H](O)C1)C1CC1 (stereo not given in full) | 7.92 |
